High-throughput results deposited in PubChem by Broad Institute.
FGF22 binding-1: binders of recombinant human FGF22 by thermal shift; Q9HCT0; SYPRO orange fluorescence; percent of sucrose octasulfate shift, DMSO zero; activity (Tm shift, normalised), % at 9.99 µM; 340,000 compounds, 1.5% hits; AID 651658;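 active = mean Tm shift, scaled 0 neutral to 100 positive control, at about 1.3% or above, every replicate too, limit read from the data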
Target sequence (Q9HCT0 whole entry, looked up): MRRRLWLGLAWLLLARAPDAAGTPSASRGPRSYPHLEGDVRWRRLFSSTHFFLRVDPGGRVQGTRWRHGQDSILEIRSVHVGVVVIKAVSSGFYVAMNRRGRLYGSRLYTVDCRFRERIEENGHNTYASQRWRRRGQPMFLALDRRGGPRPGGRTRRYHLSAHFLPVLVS
CFTR F508del cor: correctors of CFTR F508del function in bronchial epithelial cells | CFBE cells, YFP halide quenching; stimulated with forskolin plus potentiator P3; % fluorescence drop versus neutral controls | activity (quench increase), % at 7.58 µM | 350,000 compounds, 0.36% hits;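 active = mean added fluorescence quench of at least 8% versus neutral control, with both replicates also reaching 8%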;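 also: cells transiently co-express mutant CFTR-F508del with the halide-sensitive YFP; corrector assay measuring rescue of mutant channel to the surface after 24 h compound exposure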
E-sel inducer: induces E-selectin expression in human endothelial cells. P16581. HUVEC E-selectin immunofluorescence imaging; normalized: neutral wells 0, TNF-alpha wells 100. activation, % at 7.58 µM. 260,000 compounds, 0.37% hits;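 active = mean E-selectin-positive cell signal at least 10% of the positive control, reached in at least 60% of replicates, without over 20% cell loss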
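System: HUVEC, human umbilical vein endothelial cells; quantity: 3,000 cells/well; buffer or medium: EGM-2 medium, gelatin-coated wells; dosing: single-point compound dose; detection: immunofluorescence imaging; evaluation: % PE-positive cells; benchmarks: TNF-alpha, DMSO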
HIV Env fusion: HIV envelope-mediated fusion inhibition | HeLa-JRFL Env/CEM21 cell fusion, luciferase | inhibition, % at 12.3 µM | 360,000 compounds, 1.1% hits | AID 651610;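 active = mean replicate inhibition score of at least 50 and every replicate individually at or above 50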;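 also: 0% = plate neutral controls and 100% = maraviroc near 300 nM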
S100A4 inh HTS: blocks human S100A4 binding to myosin IIA peptide; 360,000 compounds, 0.14% hits; inhibition, % at 10.7 µM; P26447; AID 652163; S100A4/TAMRA-MyoIIA peptide fluorescence polarization;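 active = mean inhibition of at least 70% across replicates, with every replicate also reaching that level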
Target sequence (P26447 whole entry, looked up): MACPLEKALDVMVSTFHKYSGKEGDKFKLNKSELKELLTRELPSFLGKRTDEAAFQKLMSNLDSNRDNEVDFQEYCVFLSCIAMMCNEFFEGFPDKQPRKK
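Test system: S100A4 monomer protein; Medium: HEPES pH 7.2 with CaCl2, KCl, NaCl, DTT, Triton; Probe or stimulus: TAMRA-labelled myosin IIA heavy-chain peptide probe, 5 nM; Doses: one dose per compound; Times: polarization read 5 min after assay mix addition, stable 5–60 min; Benchmarks: neutral control DMSO, positive control TFP.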
FGF22 binding-2: binds human FGF22 shifting its melting temperature; 1,000 compounds, 2% hits; thermal shift activity, °C (ΔTm) at 38 µM; recombinant FGF22 thermal shift, SYPRO orange fluorescence; AID 720646; shares compounds with FGF22 binding-1;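 active = fitted rise in melting shift crosses a set limit at or below the top valid dose tested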
TSA no protein: counter-screen for FGF22 binders: compound-only thermal shift, no protein. shares compounds with FGF22 binding-1. compound-only SYPRO orange thermal shift counter-screen. AC50, µM (top dose mostly 38 µM). 1,000 compounds, 2% hits;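 active = rising signal whose fitted curve reaches the 0.54 level within the top valid dose, showing a melting point, actives reach about 13 µM in these data; inactive = the rest, including activity in the opposite direction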; also: value is where the raw curve crosses a fixed level and not half-maximal
Numbers without * were called inactive; i = inactive; ? = inconclusive; . = no result given; [ ] = remark or other dose. A selection: hits, their analogues and other compounds. The true share with any hit is near 2.7%.

SMILES	FGF22 binding-1	CFTR F508del cor	E-sel inducer	HIV Env fusion	S100A4 inh HTS	others
CC(C)C#Cc1ccc2c(c1)O[C@H](CN(C)S(=O)(=O)c1cn(C)cn1)[C@H](C)CN([C@@H](C)CO)S2(=O)=O	-0.3	-0.9	-0.4	.	-5.9
C=C1C(C(=O)Nc2cccc(OC)c2)C1C(=O)Nc1cccc(OC)c1 (stereo not given)	44.2*	2.1	.	6.8	3.0
C/C(CC(=O)Nc1cccc(Cl)c1Cl)=N\NC(=O)C(=O)NC1CCCCC1	27.9*	0.4	0.2	16.2	4.1	FGF22 binding-2=0.051;TSA no protein=i
COc1cc(OC)cc(-c2cc(N)n(S(=O)(=O)c3cccc4nsnc34)n2)c1	0.5	2.1	.	5.6	?
O=C(Nc1cccc(F)c1)N1CC(=O)N2[C@@H](CO)[C@@H](c3ccc(Br)cc3)[C@@H]2C1	1.3*	1.3	0.3	.	0.4	FGF22 binding-2=0.251[42 µM];TSA no protein=i
COc1ccc(-n2nnnc2/C=C\Nc2ccc(C)cc2)cc1	24.7*	-1.5	.	-2.1	32.1	FGF22 binding-2=0.094;TSA no protein=i
O=C(c1ccc2c(c1)OCO2)N1CC(=O)N2[C@@H](CO)[C@H](c3ccc(C#CCC4CCCC4)cc3)[C@@H]2C1	1.8*	1.6	-0.9	.	-6.3	FGF22 binding-2=-0.027;TSA no protein=i
Cc1cc(C)n2cc(CSc3nnc(-c4ccccc4)c(-c4ccccc4)n3)nc2n1	-0.1	2.2	1.8	2.7	1.1
C[C@H](CO)N1C[C@H](C)[C@H](CN(C)C(=O)NC2CCCCC2)Oc2ccc(NS(=O)(=O)c3ccccc3)cc2C1=O	-0.2	3.1	62.8*	.	4.3
Cc1nc(NC(=O)C2CC2)sc1C(=O)Nc1ccccc1Cl	1.9*	-0.7	-0.1	-60.5	2.1	FGF22 binding-2=0.081;TSA no protein=i
COCCN(C[C@H]1[C@H](c2ccccc2)[C@@H](CO)N1C(=O)C1CCC1)C(C)=O	.	-3.1	0.4	.	.
Cc1ccc(-c2ccc([C@@H]3[C@@H](CO)N4C(=O)CN(C(=O)c5ccc(F)cc5)C[C@H]34)cc2)cc1	1.2*	1.4	-0.6	.	-5.2	FGF22 binding-2=-0.125;TSA no protein=i
CCCCCCC1(C)NC(=S)N(c2ccccc2)N1 (stereo not given)	0.0	0.7	.	3.2	0.9
CCOC(=O)c1c(C)[nH]c(C)c1C(=O)COC(=O)c1ccc([N+](=O)[O-])s1	0.0	9.3*	-1.1	.	-0.1
COc1ccccc1S(=O)(=O)N(C)C[C@@H]1Oc2cc(C#CCC(C)C)ccc2S(=O)(=O)N([C@@H](C)CO)C[C@H]1C	20.6*	2.1	.	51.5[16.7 µM]	-2.5	FGF22 binding-2=-1.1[42 µM];TSA no protein=i
COc1ccccc1NC(=O)CSc1nnc(Cc2cccs2)n1C	0.2	1.8	2.5	5.4	10.8
COCC#Cc1ccc([C@H]2[C@H]3CN(C(=O)C4CCC4)CC(=O)N3[C@H]2CO)cc1	.	-1.3	-0.1	.	-15.8
CCCCN1CCC(=O)NC1=O	-0.2	-1.4	-1.0	6.0	-10.1
O=C(NN=Cc1ccc(O)cc1)c1ccccc1NS(=O)(=O)c1cccs1	1.8*	-1.9	0.8	5.9	-7.3	FGF22 binding-2=0.025;TSA no protein=i
Cc1cc(CN2CCCC(CO)(Cc3cccc(Cl)c3)C2)n[nH]1 (stereo not given)	43.5*	-0.2	.	16.4	-6.6
C[C@H]1CN([C@@H](C)CO)C(=O)c2cc(NS(=O)(=O)c3ccc(F)cc3)ccc2O[C@@H]1CN(C)S(=O)(=O)c1ccc(F)cc1	-0.2	-0.3	0.7	-96.2[16.7 µM]	3.6
O=C(O)c1ccccc1Nc1ccc([N+](=O)[O-])cc1	1.7*	.	.	-26.5	3.0	FGF22 binding-2=0.341;TSA no protein=i
NC(Cc1ccc(C(F)(F)F)cc1)c1csc(NC(=O)Nc2ccccc2Oc2ccccc2)n1 (stereo not given)	0.1	2.3	0.2	53.8	-1.5
COc1ccc(NC(=O)Nc2ccc3c(c2)N(C)C(=O)CS3)cc1Cl	.	.	.	75.8*	.
C=CCn1c(SCC(=O)O)nc2sc(CC)cc2c1=O	0.5	0.3	-0.1	-7.9	1.0
SMILES	FGF22 binding-1	CFTR F508del cor	E-sel inducer	HIV Env fusion	S100A4 inh HTS	others
COc1ccc(OC)c(-n2nnnc2SCC(=O)Nc2ccccc2OC)c1	0.1	0.4	0.9	14.1	-4.7
COc1ccc(C2NC(Cc3ccccc3)(C(=O)O)C3C(=O)N(c4ccccc4OC)C(=O)C23)cc1 (stereo not given)	42.9*	.	.	-13.3	4.0
COc1ccc(CNC(=O)CSc2nc3ccc(C)cc3[nH]2)cc1	-0.4	2.8	0.9	-3.2	-6.3
CCOc1ccc2c(c1)-c1c(ssc1=S)C(C)(C)N2C(=O)c1ccco1	.	.	0.9	71.5*	.
CCOc1ccc(C(=O)CCC(=O)Nc2ccc(C)cn2)cc1	13.8*	-0.5	1.7	-12.0	10.4	FGF22 binding-2=0.224;TSA no protein=i
Cc1ccccc1S(=O)(=O)NCC[C@@H]1CC[C@@H](NC(=O)Nc2cccc(Cl)c2)[C@@H](CO)O1	1.3*	0.0	0.6	2.4[16.7 µM]	8.2	FGF22 binding-2=-0.071[42 µM];TSA no protein=i
COc1ccc(C#Cc2cnc3c(c2)C(=O)N([C@@H](C)CO)C[C@H](C)[C@H](CN(C)C(=O)Nc2cccc(OC)c2)O3)cc1	.	-4.8	0.0	48.6[16.7 µM]	.
C[C@@H]1CN([C@H](C)CO)C(=O)c2cc(-c3cccc(F)c3)cnc2O[C@@H]1CN(C)Cc1cccnc1	.	-1.3	0.0	-7.3[16.7 µM]	-4.5
CCCN(C)C[C@H]1Oc2ncc(-c3ccccc3)cc2C(=O)N([C@H](C)CO)C[C@@H]1C	0.4	0.0	.	20.2[16.7 µM]	-4.0
C[C@H]1CN([C@@H](C)CO)S(=O)(=O)c2ccc(/C=C/c3ccccc3)cc2O[C@@H]1CN(C)Cc1ccc(C(=O)O)cc1	1.6*	0.7	0.5	7.0[16.7 µM]	11.6	FGF22 binding-2=0.062[42 µM];TSA no protein=i
N#C[C@H]1[C@H](c2ccccc2-c2ccccc2F)[C@H](CO)N1C(=O)c1ccccn1	.	-0.4	0.1	-14.1[16.7 µM]	-1.0
O=C(c1ccccc1)N1CC(=O)N2[C@H](C1)[C@@H](c1ccc(C#CC3CC3)cc1)[C@@H]2CO	1.8*	3.0	0.0	.	0.4	FGF22 binding-2=0.055[42 µM];TSA no protein=i
O=C(NNC(=O)C1CCN(S(=O)(=O)c2ccccc2C(F)(F)F)CC1)c1ccccc1O	2.6*	1.1	.	0.2	2.4	FGF22 binding-2=-0.147;TSA no protein=i
C=C1CCN([C@@H](C)C(=O)OCc2cccc(C)c2)S(=O)(=O)c2ccccc21	0.0	1.0	1.1	25.3	-0.8
CC(C)c1ccc(NC2CCCN(C(=O)c3cc(C(C)C)[nH]n3)C2)cc1 (stereo not given)	27.9*	0.0	.	8.4	-2.8	FGF22 binding-2=0.201;TSA no protein=i
O=C(Nc1cc(Cl)cc(Cl)c1)C(NCC1CCCO1)c1ccccc1 (stereo not given)	0.3	0.2	.	44.6	2.4
CC(=C/c1ccccc1)/C=N/NC(=O)c1nnn(-c2nonc2N)c1CN1CCC(C)CC1	-0.1	4.1	.	21.8	-0.7
O=C(Nc1ccc(F)cc1)Nc1ccc2c(c1)[C@H]1C[C@@H](CC(=O)N3CCOCC3)O[C@H](CO)[C@H]1O2	0.1	-3.0	-0.1	17.3[16.7 µM]	-3.7
